In ChEMBL document CHEMBL4152188, “Design, synthesis and biological evaluation of C(4) substituted monobactams as antibacterial agents against multidrug-resistant Gram-negative bacteria” (Eur J Med Chem, 2018):
In brackets after ≈: the same amount, converted by molar mass.

Experiments:
Type in all cases: functional
Escherichia coli [1] = assay: Antibacterial activity against Escherichia coli isolate 210737 after 18 hrs in presence of BPL by CLSI broth microdilution method; conditions: isolate 210737, 18 h
In short: (§1)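 CLSI broth microdilution against clinical isolates (ESBL E. coli, KPC-2 MDR K. pneumoniae, IMP-4 MDR P. aeruginosa; five per species). Iron limitation: Mueller-Hinton broth supplemented with 16 mg/liter 2,2'-bipyridyl to complex iron and induce iron uptake systems. Read-out: MIC.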

Escherichia coli [2] = assay: Antibacterial activity against extended-spectrum beta-lactamase producing Escherichia coli isolate 209285 after 18 hrs in presence of BPL by CLSI broth microdilution method; conditions: isolate 209285, 18 h; in short: as §1
Escherichia coli [3] = assay: Antibacterial activity against extended-spectrum beta-lactamase producing Escherichia coli isolate 208687 after 18 hrs in presence of BPL by CLSI broth microdilution method; conditions: isolate 208687, 18 h; in short: as §1
Escherichia coli [4] = assay: Selectivity index, ratio of MIC for against extended-spectrum beta-lactamase producing Escherichia coli isolate 106342 to MIC for extended-spectrum beta-lactamase producing Escherichia coli isolate 106342 in presence of BPL
Pseudomonas aeruginosa [5] = assay: Antibacterial activity against IMP-4 producing Pseudomonas aeruginosa isolate 209321 after 18 hrs in presence of BPL by CLSI broth microdilution method; conditions: isolate 209321, 18 h; in short: as §1
Pseudomonas aeruginosa [6] = assay: Antibacterial activity against IMP-4 producing Pseudomonas aeruginosa isolate 209471 after 18 hrs in presence of BPL by CLSI broth microdilution method; conditions: isolate 209471, 18 h; in short: as §1
Pseudomonas aeruginosa [7] = assay: Antibacterial activity against IMP-4 producing Pseudomonas aeruginosa isolate 207272 after 18 hrs in presence of BPL by CLSI broth microdilution method; conditions: isolate 207272, 18 h; in short: as §1
Pseudomonas aeruginosa [8] = assay: Selectivity index, ratio of MIC for against IMP-4 producing Pseudomonas aeruginosa isolate 212886 to MIC for against IMP-4 producing Pseudomonas aeruginosa isolate 212886 in presence of BPL
Klebsiella pneumoniae [9] = assay: Antibacterial activity against KPC-2 producing Klebsiella pneumoniae isolate 209735 after 18 hrs in presence of BPL by CLSI broth microdilution method; conditions: isolate 209735, 18 h; in short: as §1
Pseudomonas aeruginosa [10] = assay: Selectivity index, ratio of MIC for against IMP-4 producing Pseudomonas aeruginosa isolate 209471 to MIC for against IMP-4 producing Pseudomonas aeruginosa isolate 209471 in presence of BPL
Klebsiella pneumoniae [11] = assay: Antibacterial activity against KPC-2 producing Klebsiella pneumoniae isolate 209735 after 18 hrs by CLSI broth microdilution method; conditions: isolate 209735, 18 h
Escherichia coli [12] = assay: Antibacterial activity against extended-spectrum beta-lactamase producing Escherichia coli isolate 209285 after 18 hrs by CLSI broth microdilution method; conditions: isolate 209285, 18 h
Escherichia coli [13] = assay: Selectivity index, ratio of MIC for against extended-spectrum beta-lactamase producing Escherichia coli isolate 212648 to MIC for extended-spectrum beta-lactamase producing Escherichia coli isolate 212648 in presence of BPL
Pseudomonas aeruginosa [14] = assay: Antibacterial activity against IMP-4 producing Pseudomonas aeruginosa isolate 208247 after 18 hrs by CLSI broth microdilution method; conditions: isolate 208247, 18 h
Pseudomonas aeruginosa [15] = assay: Selectivity index, ratio of MIC for against IMP-4 producing Pseudomonas aeruginosa isolate 209321 to MIC for against IMP-4 producing Pseudomonas aeruginosa isolate 209321 in presence of BPL
Klebsiella pneumoniae [16] = assay: Antibacterial activity against KPC-2 producing Klebsiella pneumoniae isolate 212232 after 18 hrs in presence of BPL by CLSI broth microdilution method; conditions: isolate 212232, 18 h; in short: as §1
Klebsiella pneumoniae [17] = assay: Antibacterial activity against KPC-2 producing Klebsiella pneumoniae isolate 209632 after 18 hrs by CLSI broth microdilution method; conditions: isolate 209632, 18 h
Klebsiella pneumoniae [18] = assay: Antibacterial activity against KPC-2 producing Klebsiella pneumoniae isolate 212229 after 18 hrs in presence of BPL by CLSI broth microdilution method; conditions: isolate 212229, 18 h; in short: as §1
Pseudomonas aeruginosa [19] = assay: Antibacterial activity against IMP-4 producing Pseudomonas aeruginosa isolate 207272 after 18 hrs by CLSI broth microdilution method; conditions: isolate 207272, 18 h
Klebsiella pneumoniae [20] = assay: Antibacterial activity against KPC-2 producing Klebsiella pneumoniae isolate 212232 after 18 hrs by CLSI broth microdilution method; conditions: isolate 212232, 18 h
Klebsiella pneumoniae [21] = assay: Antibacterial activity against KPC-2 producing Klebsiella pneumoniae isolate 212423 after 18 hrs in presence of BPL by CLSI broth microdilution method; conditions: isolate 212423, 18 h; in short: as §1
Escherichia coli [22] = assay: Selectivity index, ratio of MIC for against Escherichia coli isolate 210737 to MIC for Escherichia coli isolate 210737 in presence of BPL
Escherichia coli [23] = assay: Antibacterial activity against extended-spectrum beta-lactamase producing Escherichia coli isolate 106342 after 18 hrs by CLSI broth microdilution method; conditions: isolate 106342, 18 h
Escherichia coli [24] = assay: Antibacterial activity against extended-spectrum beta-lactamase producing Escherichia coli isolate 106342 after 18 hrs in presence of BPL by CLSI broth microdilution method; conditions: isolate 106342, 18 h; in short: as §1
Escherichia coli [25] = assay: Antibacterial activity against extended-spectrum beta-lactamase producing Escherichia coli isolate 212648 after 18 hrs in presence of BPL by CLSI broth microdilution method; conditions: isolate 212648, 18 h; in short: as §1
Klebsiella pneumoniae [26] = assay: Antibacterial activity against KPC-2 producing Klebsiella pneumoniae isolate 209632 after 18 hrs in presence of BPL by CLSI broth microdilution method; conditions: isolate 209632, 18 h; in short: as §1
Escherichia coli [27] = assay: Selectivity index, ratio of MIC for against extended-spectrum beta-lactamase producing Escherichia coli isolate 209285 to MIC for extended-spectrum beta-lactamase producing Escherichia coli isolate 209285 in presence of BPL
Pseudomonas aeruginosa [28] = assay: Antibacterial activity against IMP-4 producing Pseudomonas aeruginosa isolate 209471 after 18 hrs by CLSI broth microdilution method; conditions: isolate 209471, 18 h
Klebsiella pneumoniae [29] = assay: Selectivity index, ratio of MIC for against KPC-2 producing Klebsiella pneumoniae isolate 209735 to MIC for against KPC-2 producing Klebsiella pneumoniae isolate 209735 in presence of BPL
Pseudomonas aeruginosa [30] = assay: Selectivity index, ratio of MIC for against IMP-4 producing Pseudomonas aeruginosa isolate 208247 to MIC for against IMP-4 producing Pseudomonas aeruginosa isolate 208247 in presence of BPL
Klebsiella pneumoniae [31] = assay: Selectivity index, ratio of MIC for against KPC-2 producing Klebsiella pneumoniae isolate 212232 to MIC for against KPC-2 producing Klebsiella pneumoniae isolate 212232 in presence of BPL
Klebsiella pneumoniae [32] = assay: Selectivity index, ratio of MIC for against KPC-2 producing Klebsiella pneumoniae isolate 212229 to MIC for against KPC-2 producing Klebsiella pneumoniae isolate 212229 in presence of BPL
Escherichia coli [33] = assay: Antibacterial activity against extended-spectrum beta-lactamase producing Escherichia coli isolate 208687 after 18 hrs by CLSI broth microdilution method; conditions: isolate 208687, 18 h
Pseudomonas aeruginosa [34] = assay: Antibacterial activity against IMP-4 producing Pseudomonas aeruginosa isolate 208247 after 18 hrs in presence of BPL by CLSI broth microdilution method; conditions: isolate 208247, 18 h; in short: as §1
Klebsiella pneumoniae [35] = assay: Antibacterial activity against KPC-2 producing Klebsiella pneumoniae isolate 212229 after 18 hrs by CLSI broth microdilution method; conditions: isolate 212229, 18 h
Pseudomonas aeruginosa [36] = assay: Antibacterial activity against IMP-4 producing Pseudomonas aeruginosa isolate 212886 after 18 hrs by CLSI broth microdilution method; conditions: isolate 212886, 18 h
Escherichia coli [37] = assay: Antibacterial activity against Escherichia coli isolate 210737 after 18 hrs by CLSI broth microdilution method; conditions: isolate 210737, 18 h
Klebsiella pneumoniae [38] = assay: Selectivity index, ratio of MIC for against KPC-2 producing Klebsiella pneumoniae isolate 209632 to MIC for against KPC-2 producing Klebsiella pneumoniae isolate 209632 in presence of BPL
Klebsiella pneumoniae [39] = assay: Selectivity index, ratio of MIC for against KPC-2 producing Klebsiella pneumoniae isolate 212423 to MIC for against KPC-2 producing Klebsiella pneumoniae isolate 212423 in presence of BPL
Escherichia coli [40] = assay: Antibacterial activity against extended-spectrum beta-lactamase producing Escherichia coli isolate 212648 after 18 hrs by CLSI broth microdilution method; conditions: isolate 212648, 18 h
Pseudomonas aeruginosa [41] = assay: Selectivity index, ratio of MIC for against IMP-4 producing Pseudomonas aeruginosa isolate 207272 to MIC for against IMP-4 producing Pseudomonas aeruginosa isolate 207272 in presence of BPL
Pseudomonas aeruginosa [42] = assay: Antibacterial activity against IMP-4 producing Pseudomonas aeruginosa isolate 212886 after 18 hrs in presence of BPL by CLSI broth microdilution method; conditions: isolate 212886, 18 h; in short: as §1
Escherichia coli [43] = assay: Selectivity index, ratio of MIC for against extended-spectrum beta-lactamase producing Escherichia coli isolate 208687 to MIC for extended-spectrum beta-lactamase producing Escherichia coli isolate 208687 in presence of BPL
Pseudomonas aeruginosa [44] = assay: Antibacterial activity against IMP-4 producing Pseudomonas aeruginosa isolate 209321 after 18 hrs by CLSI broth microdilution method; conditions: isolate 209321, 18 h
Klebsiella pneumoniae [45] = assay: Antibacterial activity against KPC-2 producing Klebsiella pneumoniae isolate 212423 after 18 hrs by CLSI broth microdilution method; conditions: isolate 212423, 18 h

`CC(C)C(O/N=C(\C(=O)N[C@@H]1C(=O)N(S(=O)(=O)O)[C@@H]1COC(=O)c1ccc(O)c(O)c1Cl)c1csc(N)n1)c1cc(=O)c(O)cn1O` (stereo not given in full) showed an MIC (Escherichia coli [1]) greater than 64 µg/mL, an MIC (Escherichia coli [2]) of 32 µg/mL and an MIC (Escherichia coli [3]) of 16 µg/mL. The “Selectivity Index” value (Escherichia coli [4]) was 2, the MIC (Pseudomonas aeruginosa [5]) was 32 µg/mL and the MIC (Pseudomonas aeruginosa [6]) was 64 µg/mL. The MIC (Pseudomonas aeruginosa [7]) was greater than 64 µg/mL, the “Selectivity Index” value (Pseudomonas aeruginosa [8]) was 1 - 2 and the MIC (Klebsiella pneumoniae [9]) was 4 µg/mL. The “Selectivity Index” value (Pseudomonas aeruginosa [10]) was 1, the MIC (Klebsiella pneumoniae [11]) was 32 µg/mL (≈ 44.6 µM) and the MIC (Escherichia coli [12]) was 32 µg/mL (≈ 44.6 µM). The “Selectivity Index” value (Escherichia coli [13]) was 2, the MIC (Pseudomonas aeruginosa [14]) was greater than 64 µg/mL and the “Selectivity Index” value (Pseudomonas aeruginosa [15]) was 2. The MIC (Klebsiella pneumoniae [16]) was 4 µg/mL, the MIC (Klebsiella pneumoniae [17]) was 32 µg/mL (≈ 44.6 µM) and the MIC (Klebsiella pneumoniae [18]) was 4 µg/mL. It also gave an MIC (Pseudomonas aeruginosa [19]) greater than 64 µg/mL, an MIC (Klebsiella pneumoniae [20]) of 32 µg/mL (≈ 44.6 µM) and an MIC (Klebsiella pneumoniae [21]) of 4 µg/mL. For the same molecule, the “Selectivity Index” value (Escherichia coli [22]) was 1 - 2, the MIC (Escherichia coli [23]) was 16 µg/mL (≈ 22.3 µM) and the MIC (Escherichia coli [24]) was 8 µg/mL. For the same molecule, the MIC (Escherichia coli [25]) was 16 µg/mL, the MIC (Klebsiella pneumoniae [26]) was 4 µg/mL and the “Selectivity Index” value (Escherichia coli [27]) was 1. The MIC (Pseudomonas aeruginosa [28]) was 64 µg/mL (≈ 89.2 µM), the “Selectivity Index” value (Klebsiella pneumoniae [29]) was 8 and the “Selectivity Index” value (Pseudomonas aeruginosa [30]) was 1 - 2. The “Selectivity Index” value (Klebsiella pneumoniae [31]) was 8, the “Selectivity Index” value (Klebsiella pneumoniae [32]) was 8 and the MIC (Escherichia coli [33]) was 32 µg/mL (≈ 44.6 µM). It also gave an MIC (Pseudomonas aeruginosa [34]) greater than 64 µg/mL, an MIC (Klebsiella pneumoniae [35]) of 32 µg/mL (≈ 44.6 µM) and an MIC (Pseudomonas aeruginosa [36]) greater than 64 µg/mL. For the same molecule, the MIC (Escherichia coli [37]) was greater than 64 µg/mL, the “Selectivity Index” value (Klebsiella pneumoniae [38]) was 8 and the “Selectivity Index” value (Klebsiella pneumoniae [39]) was 4. The MIC (Escherichia coli [40]) was 32 µg/mL (≈ 44.6 µM), the “Selectivity Index” value (Pseudomonas aeruginosa [41]) was 1 - 2 and the MIC (Pseudomonas aeruginosa [42]) was greater than 64 µg/mL. The “Selectivity Index” value (Escherichia coli [43]) was 2, the MIC (Pseudomonas aeruginosa [44]) was 64 µg/mL (≈ 89.2 µM) and the MIC (Klebsiella pneumoniae [45]) was 16 µg/mL (≈ 22.3 µM).
